Active and inactive are the calls of the source. No cut-off for these calls is given here.
Key:
[1] = Cytotoxicity against human Detroit 551 cells after 48 hrs by MTT assay; assay type: cell-based
Procedure, shortened: (§1)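 Cells grown in DMEM with 10% FBS at 37 °C and 5% CO2, seeded at 5 × 10^3 per well and allowed 24 h before drug. Serial dilutions from DMSO stocks applied for 48 h. MTT (2 mg/mL in PBS) added for 2 h, formazan dissolved in DMSO, absorbance read at 570 nm. GI50 interpolated by linear regression from at least three points in the 20-80% range; three independent experiments.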

SAS [2] = test: Selectivity index, ratio of IC50 for human Detroit 551 cells to IC50 for human SAS cells; assay type: functional
PC-3 = test: Cytotoxicity against human PC3 cells after 48 hrs by MTT assay; assay type: functional; conditions: PC-3, 48 h; procedure, shortened: as §1
A549 = test: Cytotoxicity against human A549 cells after 48 hrs by MTT assay; assay type: functional; conditions: A549, 48 h; procedure, shortened: as §1
[3] = Cytotoxicity against human BT-483 cells after 48 hrs by MTT assay; assay type: functional; conditions: BT-483, 48 h; procedure, shortened: as §1
[4] = biological target: T1, DNA topoisomerase 1 (Homo sapiens) (UniProt P11387); test: Inhibition of human topoisomerase 1 assessed as decrease in pBR322 mobility on agarose gel at 10 uM by electrophoresis
T1 sequence (whole entry): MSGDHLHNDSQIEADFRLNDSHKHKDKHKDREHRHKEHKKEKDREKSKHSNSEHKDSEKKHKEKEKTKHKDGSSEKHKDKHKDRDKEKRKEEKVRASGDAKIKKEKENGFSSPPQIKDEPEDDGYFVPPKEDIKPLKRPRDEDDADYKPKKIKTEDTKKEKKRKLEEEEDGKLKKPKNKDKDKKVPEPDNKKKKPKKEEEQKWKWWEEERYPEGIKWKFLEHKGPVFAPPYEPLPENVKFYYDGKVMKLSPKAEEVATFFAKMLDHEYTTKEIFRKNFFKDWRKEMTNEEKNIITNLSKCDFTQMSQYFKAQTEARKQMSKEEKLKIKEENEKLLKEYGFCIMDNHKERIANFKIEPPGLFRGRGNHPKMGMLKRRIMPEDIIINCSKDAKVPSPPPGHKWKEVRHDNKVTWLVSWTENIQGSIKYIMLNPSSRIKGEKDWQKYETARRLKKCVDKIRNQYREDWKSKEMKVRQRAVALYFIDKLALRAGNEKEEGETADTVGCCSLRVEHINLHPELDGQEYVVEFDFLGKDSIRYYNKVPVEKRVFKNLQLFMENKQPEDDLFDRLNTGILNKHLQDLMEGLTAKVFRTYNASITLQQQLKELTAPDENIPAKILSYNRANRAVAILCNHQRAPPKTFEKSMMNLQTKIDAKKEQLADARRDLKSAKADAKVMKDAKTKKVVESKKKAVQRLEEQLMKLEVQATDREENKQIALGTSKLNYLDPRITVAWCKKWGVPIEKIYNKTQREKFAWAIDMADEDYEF
Procedure, shortened: (§2)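 Enzyme preincubated with compound before DNA addition; reaction run 30 min at 37 °C and stopped with SDS. Products resolved on 1% agarose, stained with ethidium bromide, quantified by densitometry.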

HeLa [5] = test: Selectivity index, ratio of IC50 for human Detroit 551 cells to IC50 for human HeLa cells; assay type: functional
[6] = Inhibition of human topoisomerase 2 assessed as decrease in pBR322 mobility on agarose gel by electrophoresis; procedure, shortened: as §2
Detroit 551 [7] = test: Selectivity index, ratio of IC50 for human Detroit 551 cells to IC50 for human SKHep cells; assay type: functional
Nucleic Acid = test: Binding affinity to pBR322; assay type: nucleic-acid assay; conditions: Escherichia coli
[8] = Cytotoxicity against human SKHep cells after 48 hrs by MTT assay; assay type: functional; procedure, shortened: as §1
SAS [9] = test: Cytotoxicity against human SAS cells after 48 hrs by MTT assay; assay type: functional; procedure, shortened: as §1
Homo sapiens = species: Homo sapiens; test: Inhibition of human topoisomerase 2 assessed as decrease in pBR322 mobility on agarose gel at 10 uM by electrophoresis; procedure, shortened: as §2
Detroit 551 [10] = test: Selectivity index, ratio of IC50 for human Detroit 551 cells to IC50 for human A549 cells; assay type: functional
Detroit 551 [11] = test: Selectivity index, ratio of IC50 for human Detroit 551 cells to IC50 for human BT-483 cells; assay type: functional
HeLa [12] = test: Cytotoxicity against human HeLa cells after 48 hrs by MTT assay; assay type: functional; procedure, shortened: as §1
Detroit 551 [13] = test: Selectivity index, ratio of IC50 for human Detroit 551 cells to IC50 for human PC3 cells; assay type: functional
DNA topoisomerase 1 = biological target: T2, DNA topoisomerase 1 (Homo sapiens, UniProt P11387); test: Inhibition of human topoisomerase 1 assessed as decrease in pBR322 mobility on agarose gel by electrophoresis; procedure, shortened: as §2
T2 sequence (P11387 whole entry): T1 sequence (whole entry)

| SMILES | GI50 at 48 h [1] | RatioGI50 (SAS [2]) | GI50 (PC-3) | GI50 (A549) | GI50 [3] | inhibition [4] | RatioGI50 (HeLa [5]) | IC50 [6] | RatioGI50 (Detroit 551 [7]) | Activity (Nucleic Acid) | GI50 [8] | GI50 (SAS [9]) | inhibition (Homo sapiens) | RatioGI50 (Detroit 551 [10]) | RatioGI50 (Detroit 551 [11]) | GI50 (HeLa [12]; read-out: GI50) | GI50 (HeLa [12]; read-out: pGI50 (converted)) | RatioGI50 (Detroit 551 [13]) | IC50 (DNA topoisomerase 1) |
| --- | --- | --- | --- | --- | --- | --- | --- | --- | --- | --- | --- | --- | --- | --- | --- | --- | --- | --- | --- |
| COc1ccc2c(c1)/C(=N\OCCN1CCCCC1)c1c-2cnc2ccccc12 | 6.3 µM | 0.88 | 6.38 µM | 8.48 µM | 5.17 µM | 28% | 2.36 | 10.1 µM | 1.2 | Active | 5.26 µM | 7.18 µM | 50% | 0.74 | 1.22 | 2.67 µM | 2.69 µM | 0.99 | 16.5 µM |
| COc1ccc2c(c1)/C(=N\OCCN(C)C)c1c-2cnc2ccccc12 | 6.85 µM | 6.01 | 1.89 µM | 1.3 µM | 3.61 µM | 82% | 16.31 | 6.7 µM | 5.71 | Active | 1.2 µM | 1.14 µM | 75% | 5.27 | 1.9 | 0.42 µM | 0.417 µM | 3.62 | 7.2 µM |

Source: ChEMBL document CHEMBL1240482, “Synthesis and antiproliferative evaluation of certain indeno[1,2-c]quinoline derivatives. Part 2” (J Med Chem, 2010)
